According to PMC10131263 (Chemical & Biomedical Imaging, 2023):

Experiments:
HUVECs = test: Fluorescence microscopy of beacon uptake and activation, HUVECs; type: cell-based, human; settings: 2.5 μM, 24 h incubation, fluorescence microscopy Cy5 channel
Summary of the method: (§1)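 Cells (patient-derived SFs or donated HUVECs) seeded at 5 × 10^3 per well in 8-chamber slides. After 24 h the medium was changed and test compound added to 2.5 µM final for a further 24 h. Cells washed, fixed in 4% paraformaldehyde for 20 min and mounted with DAPI. Imaged on an inverted microscope: Cy5 620/60 ex, 665 long-pass em; exposure 200 ms for SFs, 1500 ms for HUVECs.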

MMP-13 expressing SFs = test: Fluorescence microscopy of beacon uptake and activation, SFs; type: cell-based, human; settings: 2.5 μM, 24 h incubation, fluorescence microscopy Cy5 channel
Summary of the method: as §1

**Q.** Which results are given for Pyro-glgfrvgk-BHQ3 [DPPMMP13B]?
**A.** Intracellular pyro fluorescence in HUVECs (negligible MMP-13 expression) (HUVECs): negligible fluorescence; Intracellular pyro fluorescence in MMP-13 + SFs (MMP-13 expressing SFs): negligible fluorescence
